Here are results for two compounds from PubChem BioAssay AID493236 (Broad Institute, 2011).

Results filed as inconclusive are left out. Active and inactive are the calls of the source.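 How the source made its calls: active means luminescence cut by more than half of the full-inhibition control window in a dose series; inconclusive means no clear call, values can overlap the other calls; inactive means signal rising instead of falling, or the rest.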

For this experiment, the system named is proteasome chymotrypsin-like activity (human). The experiment can be described thus: proteasome chymotrypsin-like activity inhibitors, dose response, counter-screen for HIF pathway activator project, cell-based, U2OS, luminescence, dry powder, set 4 (AID 493236). In a few lines:
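Times: 24 h plating, 4 h compound, 2 h reagent / System: U2OS cells / Quantity: 2,500 U2OS cells per well / Technique: Proteasome-Glo luminescence / Repeats: each compound tested in duplicate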
(Counterscreens check selectivity or assay interference.)

Consider `Oc1ccc(CN2CCC3CCCCC3C2)c2cccnc12` (configuration not stated), for which the result was inactive.

`N#CC1(c2ccccc2)CCN(Cc2ccc(O)c3ncccc23)CC1`: the compound was classed as inactive.
